# Source: PubChem BioAssay
# KCNQ1 block: blocks the human KCNQ1 potassium channel. P51787. CHO-K1 KCNQ1, FluxOR thallium flux fluorescence; hits give high values. B-score at 10 µM. 310,000 tested, 1.3% active. AID 2642;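 active = compounds whose thallium flux B-score, printed positive for inhibition, exceeds three library SD while starting fluorescence stays within three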;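 note: channel opened by potassium depolarization with thallium stimulus after 20 min compound exposure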
# hERG rescue: shields human hERG channel from block by proarrhythmic agents | activation (rescue from dofetilide block), less the hit threshold, % at 10 µM | CHO-hERG, FluxOR thallium flux, dofetilide IC70 present | Q12809 | 310,000 tested, 0.51% active;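 active = activation above the mean of controls blocked by dofetilide plus 5 SD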;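 note: thallium influx through hERG after potassium depolarization seen as dye fluorescence rise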
# KCNQ1 act: potentiates or activates the human KCNQ1 potassium channel; P51787; CHO-K1 KCNQ1, thallium flux FluxOR fluorescence; hits give high values; B-score at 10 µM; 310,000 tested, 0.35% active; AID 2648;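 active = fluorescence ratio B-score, a plate-corrected score, at least three library SD, with initial intensity B-score within 5 SD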
#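 assay system = KCNQ1-transfected CHO-K1 cells | medium = assay buffer with matched DMSO | probe or stimulus = depolarizing K+/Tl+ stimulus, K2SO4 and Tl2SO4 each 12.5 mM in 5x stock | dosing = single dose | incubation = dye 90 min, compound 20 min, room temperature | detection = kinetic FluxOR fluorescence, 10 s baseline plus 110 s post-stimulus | evaluation = ratio B score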
# PHOSPHO1 block: PHOSPHO1 (human) inhibition | recombinant PHOSPHO1, absorbance phosphatase assay | inhibition, % at 13.3 µM | Q8TCT1 | AID 1565 | 290,000 tested, 1.1% active; in the data active = inhibition above about 60%
# Target sequence (Q8TCT1 whole entry, looked up): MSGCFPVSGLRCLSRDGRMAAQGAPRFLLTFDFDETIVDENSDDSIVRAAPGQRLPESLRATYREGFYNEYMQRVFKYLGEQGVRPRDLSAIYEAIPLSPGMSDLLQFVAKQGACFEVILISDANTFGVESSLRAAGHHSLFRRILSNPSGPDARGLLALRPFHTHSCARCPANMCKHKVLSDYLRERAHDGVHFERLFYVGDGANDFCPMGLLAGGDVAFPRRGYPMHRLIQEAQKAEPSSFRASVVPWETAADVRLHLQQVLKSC
# KCNK3 block: human KCNK3 channel inhibition, primary screen. O14649. CHO-KCNK3 thallium flux, FluxOR fluorescence; hits give low values. B-score at 10 µM. 340,000 tested, 0.84% active. AID 602410;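 active = B-score under library mean minus 4 SD, starting fluorescence ratio at most library mean plus 5 SD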;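 note: more negative B-score means stronger inhibition of thallium flux through KCNK3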
# KCNK9 block: inhibitors of human KCNK9 two-pore domain potassium channel; Q9NPC2; HEK293 KCNK9, FluxOR thallium flux fluorescence; hits give low values; B-score at 10 µM; 310,000 tested, 1.2% active;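 active = ratio B-score over 3 SD below the library mean, with starting fluorescence within 5 SD of its mean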;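 note: negative B-score means less thallium flux so channel inhibition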
# * hit, by the source's call; i = inactive; . = not tested or not shown. Only some compounds are listed: those with a hit (about 4% of all), similar ones and a draw of the others.
SMILES,KCNQ1 block,hERG rescue,KCNQ1 act,PHOSPHO1 block,KCNK3 block,KCNK9 block
COc1ccc(/C=C/C(=O)NC(=S)N2CCCCC2)cc1OC,i,-10.0,i,4.1,i,i
Cc1cccc(OCC(=O)Nc2ccc3c(c2)nc(CCN2CCC(C)CC2)n3C)c1,i,-8.5,i,23.9,i,i
CC(=O)Oc1c(-c2ccc(Br)o2)oc2ccccc2c1=O,i,40.0*,113*,29.5,i,i
COc1ccc(/C=C/C(=O)Nc2ccccc2C(=O)O)cc1,i,31.6*,i,22.8,i,i
CCSCCOC(=O)C1=C(C)NC2=C(C(=O)CCC2)C1c1coc2ccccc2c1=O (centres undefined),i,-3.9,i,63.2*,i,i
CCOC(=O)C(NC(=O)c1ccccc1)=C1CCCCC1,i,-5.5,i,18.2,i,i
CCOC(=O)c1c(NC(=O)C(F)(OC)C(F)(F)F)sc(C(=O)N2CCCCC2)c1C (centres undefined),i,-8.3,i,-2.3,i,i
C/C=C(\C)C(=O)Nc1cccc(C2=NOC3(C2)C[C@H](C(N)=O)N(C(=O)c2cc([N+](=O)[O-])cc([N+](=O)[O-])c2)C3)c1 (some centres undefined),i,-4.8,i,-8.7,i,i
CC1CCCC(C)N1c1nnc(NC(=O)Cn2c(=O)oc3ccccc32)s1 (centres undefined),i,-13.1,i,62.4*,i,i
CCOC(=O)C(C)On1c(-c2ccc(Cl)cc2)nc2ccc([N+](=O)[O-])cc21 (centres undefined),9*,-2.3,i,101.5*,i,i
CS(=O)(=O)N1CCCC(C(=O)NCc2cccs2)C1 (centres undefined),i,0.7,i,8.7,i,i
N#Cc1cc2c([nH]c1=S)CCCCCC2,i,-5.0,i,93.4*,i,i
COC(=O)c1cc2c(n(Cc3ccccc3)c1=O)CCCC2=O,.,.,.,.,i,.
CCn1c2ccccc2c2cc(NC(=O)COc3ccccc3)ccc21,i,5.4*,i,0.3,i,i
Cc1nc2ccccc2n1CCOc1ccccc1,i,-0.7,i,19.2,i,i
C/C(=N/NS(=O)(=O)c1cc(C)ccc1C)c1c[nH]c2ccccc12,i,-5.0,i,46.2,i,i
COc1ccc(-c2cc3ccccc3oc2=O)cc1NC(=O)c1ccc(Br)o1,i,-0.7,i,-10.4,i,i
Fc1ccccc1C1c2[nH]c3ccccc3c2CCN1CCCn1cccn1 (centres undefined),i,-12.9,i,13.5,i,i
Cc1ccccc1-n1c(-c2ccc3ccccc3n2)n[nH]c1=S,i,-2.8,i,71.4*,i,i
O=C(NC1CCCCCC1)C1CCCN(S(=O)(=O)c2cnc[nH]2)C1 (centres undefined),i,-2.6,i,2.7,i,i
Cc1nc(NC(=S)NC(=O)c2cccs2)ccc1Br,i,-6.4,13*,-15.4,i,i
Nc1ccc(N=Nc2ccccc2O)c(N)c1,i,-10.2,i,.,i,i
COc1ccc(C(CC(=O)c2ccccc2)CC(=O)c2ccccc2)cc1OC,i,-8.1,i,57.3,i,i
Cc1ccccc1N1CCN(Cc2c[nH]c3ccccc23)CC1,6*,-15.2,i,7.2,i,i
CCOC(=O)c1ccc(NC(=O)CSc2nc(=O)n3cccc(C)c3n2)cc1,i,-12.7,i,.,i,i
SMILES,KCNQ1 block,hERG rescue,KCNQ1 act,PHOSPHO1 block,KCNK3 block,KCNK9 block
COc1ccccc1CCNC(=O)c1cc(-c2ccccn2)nc2ccc(Br)cc12,i,-14.5,i,46.4,.,i
CN(C)c1cc(N/N=C/c2ccc(Cl)cc2)nc(N(C)C)n1,7*,-10.5,i,16.0,i,i
O=C1[C@@H]2Cc3c([nH]c4ccccc34)CN2C(=O)CN1CCO,i,-5.5,i,29.9,i,i
Cc1cccc(N2CCN(C(=O)CCCn3c(=S)[nH]c4cc5c(cc4c3=O)OCO5)CC2)c1C,i,-14.8,i,-26.5,i,i
CCOc1ccc(C(=O)NN2C(=O)C3C4C=CC(O4)C3C2=O)cc1 (centres undefined),i,-5.3,i,10.1,i,i
Nn1c(-c2cccc(Br)c2)n[nH]c1=S,i,-4.3,i,95.5*,i,i
Nc1nccc(-c2ccc(-n3cnc4ccccc43)cc2)n1,i,-2.5,i,12.2,i,i
CN1CCN(C(=O)C(N)Cc2ccccc2)CC1 (centres undefined),i,-5.2,i,62.9*,i,i
COCCCn1c(-c2ccc(Cl)cc2)n[nH]c1=S,i,-4.1,i,97.6*,i,i
CCOC(=O)N1CCN(C(=O)CSc2nnc(Cc3cccn3C)n2CCc2ccccc2)CC1,i,-11.4,i,62.2*,i,i
Cc1ccc(N2CCN(C(=O)Nc3cccc([N+](=O)[O-])c3)CC2C)cc1 (centres undefined),6*,-18.1,i,41.8,i,i
CN(c1cccc(NC(=O)CN(c2cccc(Cl)c2)S(=O)(=O)c2ccc(Cl)cc2)c1)S(C)(=O)=O,i,-3.0,i,-8.8,i,-7.35*
COc1ccccc1N1C(=O)C2C(C(=O)c3ccccc3)=NN(c3ccc(C)cc3)C2C1=O (centres undefined),6*,-10.3,i,17.5,i,i
O=C(Nc1ccc2c(c1)OCO2)N1CCN(c2cccc(C(F)(F)F)c2)CC1,i,-7.7,i,17.3,i,i
COc1ccc(S(=O)(=O)N2CCC[C@H]2C(=O)NC2=NCCS2)cc1,i,-12.9,i,-16.5,i,i
CC(=O)NCCc1ccc(S(=O)(=O)N2CCOCC2)cc1,i,-1.0,i,18.9,i,i
O=[N+]([O-])c1cccc(C(=S)N2CCN(c3ccccc3)CC2)c1,i,-3.9,i,78.6*,i,i
O=c1c2cc(Br)ccc2nc(-c2ccc([N+](=O)[O-])cc2)n1O,i,16.3*,26*,49.4,i,i
Cc1nc(SCc2nc3c(F)cccc3[nH]2)c2oc3ccccc3c2n1,.,.,.,.,i,.
O=C(O)C1C2C=CC(O2)C1C(=O)NCc1ccccc1Br (centres undefined),i,-6.5,i,-1.3,i,i
CCOC(=O)c1c(S(=O)(=O)N2CCCC(C(=O)Nc3ccc(C)cn3)C2)c(C)n(C)c1C (centres undefined),i,-8.1,i,64.0*,i,i
O=C(COC(=O)c1ccc(O)cc1O)N=c1sccn1Cc1ccccc1Cl,i,-9.7,i,.,i,-6.92*
CC(=O)Nc1nnc(SCC(=O)NCC2CCCO2)s1 (centres undefined),i,-11.2,i,86.5*,i,i
